# Source: ChEMBL document CHEMBL3045036, “Chemical composition, plant genetic differences, and antifungal activity of the essential oil of Helichrysum italicum G. Don ssp. microphyllum (Willd) Nym” (2003)
# Assays:
# Assay type in all cases: functional
# Globisporangium ultimum = test: Fungicidal activity against Pythium ultimum
# Procedure, shortened: (§1)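 Broth microdilution MIC. Essential oil stock of 1 mg/mL was made in sterile broth with 50% ethanol, then serially diluted in 100 µL potato dextrose broth per well. Each well received 1 µL fungal suspension (~1 × 10^5 cells). Incubation matched the paper-disc test: several days at 24 °C. Growth and medium sterility were checked for each strain.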
# Phytophthora capsici = test: Fungicidal activity against Phytophthora capsici; procedure, shortened: as §1
# Pyricularia oryzae = test: Fungicidal activity against Magnaporthe oryzae; procedure, shortened: as §1
# Helminthosporium = test: Fungicidal activity against Helminthosporium oryzae; procedure, shortened: as §1
# Athelia rolfsii = test: Fungicidal activity against Athelia rolfsii; conditions: Agroathelia rolfsii; procedure, shortened: as §1
# Cercospora beticola = test: Fungicidal activity against Cercospora beticola; procedure, shortened: as §1
# Zymoseptoria tritici = test: Fungicidal activity against Zymoseptoria tritici; procedure, shortened: as §1
# Rhizoctonia solani = test: Fungicidal activity against Rhizoctonia solani; procedure, shortened: as §1
# [1] = test system: Fusarium oxysporum f. sp. lycopersici; test: Fungicidal activity against Fusarium oxysporum f. sp. Lycopersici; procedure, shortened: as §1
# Fusarium graminearum = test: Fungicidal activity against Fusarium graminearum; procedure, shortened: as §1
# Botrytis cinerea = test: Fungicidal activity against Botryotinia fuckeliana; procedure, shortened: as §1
smiles,measurement,setting,value
COCC(=O)N(c1c(C)cccc1C)C(C)C(=O)OC (stereo unspecified) [METALAXYL],MIC,Globisporangium ultimum,0.6 µg/mL
same,MIC,Phytophthora capsici,1.5 µg/mL
CO/N=C(\C(=O)OC)c1ccccc1COc1ccccc1C [KRESOXYM-METHYL],MIC,Pyricularia oryzae,1.5 µg/mL
FC(F)C(F)(F)OCC(Cn1cncn1)c1ccc(Cl)cc1Cl (stereo unspecified) [TETRACONAZOLE],MIC,Helminthosporium,0.1 µg/mL
same,MIC,Athelia rolfsii,25 µg/mL
same,MIC,Cercospora beticola,1.5 µg/mL
CCCCNC(=O)n1c(NC(=O)OC)nc2ccccc21 [BENOMYL],MIC,Zymoseptoria tritici,0.6 µg/mL
same,MIC,Rhizoctonia solani,6.2 µg/mL
same,MIC,[1],1.5 µg/mL
same,MIC,Fusarium graminearum,0.6 µg/mL
CCOC(=O)C1(C)OC(=O)N(c2cc(Cl)cc(Cl)c2)C1=O (stereo unspecified) [CHLOZOLINATE],MIC,Botrytis cinerea,3.1 µg/mL
